Laboratory results as given in ChEMBL document CHEMBL4765278, “Synthesis of antiplatelet ortho-carbonyl hydroquinones with differential action on platelet aggregation stimulated by collagen or TRAP-6” (Eur J Med Chem, 2020).
The source made the active and inactive calls. The calls are words filed in the database; no cut-off is given here.

Key:
[1] = (§1) Inhibition of collagen-induced platelet aggregation in human platelet preincubated for 5 mins followed by collagen-stimulation and measured after 6 mins by lumi-aggregometric method; assay type: functional, tissue-based
In short: (§2)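 Light transmission aggregometry of washed human platelets (3x10^8/mL) preincubated 5 min with 2 mM CaCl2 plus compound (0.2 to 200 μM; DMSO 0.2% vehicle). Aggregation induced by TRAP-6 (5 μM) or collagen (1 μg/mL) and followed 6 min. IC50 from dose-response curves, mean ± SEM of three experiments. S.I. = IC50 TRAP-6/IC50 collagen.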

[2] = Selectivity index, ratio of IC50 for inhibition of TRAP6-induced platelet aggregation in human platelet to IC50 for inhibition of collagen-induced platelet aggregation in human platelet; assay type: functional; in short: as §2
[3] = system: Platelet; assay: Cytotoxicity against human Platelet assessed as increase in LDH leakage at 200 uM after 10 mins by LDH assay; assay type: cell-based
In short: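 Washed platelets (3x10^8/mL) incubated 10 min at 37°C with compound (200 μM), then centrifuged 800 x g for 8 min. Supernatant LDH kit read at 490 nm; 10% Triton X-100 served as positive control.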

[4] = (§3) Inhibition of TRAP6-induced platelet aggregation in human platelet preincubated for 5 mins followed by TRAP6-stimulation and measured after 6 mins by lumi-aggregometric method; assay type: functional, tissue-based; in short: as §2
[5] = Inhibition of TRAP6-induced platelet aggregation in human platelet preincubated for 5 mins followed by 10 uM TRAP6-stimulation and measured after 6 mins by lumi-aggregometric method relative to control; assay type: functional; conditions: time 11 min
In short: (§4)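 Washed platelets (3x10^8/mL) preincubated 5 min with 2 mM CaCl2 plus compound, then challenged at maximal agonist level, 10 μM TRAP-6 or 2 collagen as printed. Transmission followed 6 min and compared with DMSO 0.2% control; n=3.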

[6] = system: Platelet; assay: as §1; assay type: functional, tissue-based; conditions: time 11.0 min; in short: as §2
[7] = system: Platelet; assay: Antiplatelet activity in human Platelet assessed as intracellular NADH level at 2 to 20 uM by fluorescence assay; assay type: functional, cell-based; conditions: dose 2-20 µM
In short: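 NAD(P)H autofluorescence in resting washed platelets, excitation 340 nm and emission 428 nm. Mean ± SEM of n=3.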

[8] = system: Platelet; assay: Antiplatelet activity in human Platelet assessed as inhibition of TRAP6-induced GP2a/3b activation at 2 to 20 uM by flow cytometric analysis; assay type: functional, cell-based; conditions: dose 2-20 µM
[9] = system: Platelet; assay: Antiplatelet activity in human Platelet assessed as inhibition of TRAP6-induced p-selectin protein expression at 2 to 20 uM by flow cytometric analysis; assay type: functional, cell-based; conditions: dose 2-20 µM
[10] = system: Platelet; assay: Antiplatelet activity in human Platelet assessed as inhibition of TRAP6-induced CD63 expression at 2 to 20 uM by flow cytometric analysis; assay type: functional, cell-based; conditions: dose 2-20 µM
[11] = system: Platelet; assay: Antiplatelet activity in human Platelet assessed as intracellular calcium level at 2 to 20 uM preincubated for 5 mins and measured for 15 sec by Fluo-3-AM staining based assay; assay type: functional, cell-based; conditions: dose 2-20 µM
In short: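 Washed platelets (5x10^7/mL) loaded with Fluo-3-AM (0.4 μM) for 30 min at RT, then given vehicle (DMSO 0.2%) or compound for 5 min. Baseline recorded 15 s, then FCCP (1 μM) added and read 60 s more by flow cytometry. Expressed relative to control.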

[12] = system: Platelet; assay: Antiplatelet activity in human Platelet assessed as mitochondrial membrane potential loss at 20 uM by TMRM staining based flow cytometric analysis; assay type: functional, cell-based
In short: (§5)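 Washed platelets loaded with TMRM (100 nM), then incubated with DMSO 0.2%, compound or FCCP (1 μM) at 37°C for 20 min; ΔΨm by flow cytometry.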

[13] = system: Platelet; assay: Antiplatelet activity in human Platelet assessed as decrease in intracellular ATP level at 20 uM by Cell Titer-Glo luminescent cell viability assay; assay type: functional, cell-based
In short: (§6)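 Intraplatelet ATP in resting washed human platelets measured by CellTiter-Glo luminescence following the kit instructions. Mean ± SEM of n=3 experiments.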

[14] = system: Platelet; assay: Antiplatelet activity in human Platelet assessed as inhibition of TRAP6-induced ATP secretion at 2 to 20 uM by Cell Titer-Glo luminescent cell viability assay; assay type: functional, cell-based; conditions: dose 2-20 µM
[15] = system: Platelet; assay: Antiplatelet activity in human Platelet assessed as increase in ROS production at 20 uM by DHE staining based flow cytometric analysis; assay type: functional, cell-based
In short: (§7)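 Washed human platelets (5x10^7/mL) exposed to compounds with 10 μM dihydroethidium for 20 min at 37°C; ROS read by flow cytometry. Mean ± SEM of three experiments.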

[16] = Inhibition of collagen-induced platelet aggregation in human platelet preincubated for 5 mins followed by 2 ug/ml collagen-stimulation and measured after 6 mins by lumi-aggregometric method relative to control; assay type: functional; conditions: time 11 min; in short: as §4
[17] = system: Platelet; assay: as §3; assay type: functional, tissue-based; conditions: time 11.0 min; in short: as §2
[18] = system: Platelet; assay: Effect on platelet activation in human collagen/TRAP6-inducrd human Platelet assessed as positive subpopulation cells at 2 to 20 uM by annexin V-FITC staining based flow cytometric analysis; assay type: functional, tissue-based; conditions: dose 2-20 µM
In short: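 Washed platelets (3x10^8/mL) preincubated 5 min with 2 mM CaCl2 plus compound and stimulated with collagen + TRAP-6. Diluted in annexin V binding buffer and stained with annexin V-FITC and anti-CD61-PE for 25 min in the dark; flow cytometry.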

[19] = system: Platelet; assay: Antiplatelet activity in human Platelet assessed as ROS production at 2 to 20 uM by DHE staining based flow cytometric analysis; assay type: functional, cell-based; conditions: dose 2-20 µM; in short: as §7
[20] = system: Platelet; assay: Antiplatelet activity in human Platelet assessed as inhibition of collagen-induced p-selectin protein expression at 2 to 20 uM by flow cytometric analysis; assay type: functional, cell-based; conditions: dose 2-20 µM
[21] = system: Platelet; assay: Antiplatelet activity in human Platelet assessed as intracellular ATP level at 2 to 20 uM by Cell Titer-Glo luminescent cell viability assay; assay type: functional, cell-based; conditions: dose 2-20 µM; in short: as §6
[22] = system: Platelet; assay: Antiplatelet activity in human Platelet assessed as inhibition of collagen-induced ATP secretion at 2 to 20 uM by Cell Titer-Glo luminescent cell viability assay; assay type: functional, cell-based; conditions: dose 2-20 µM
[23] = system: Platelet; assay: Antiplatelet activity in human Platelet assessed as mitochondrial membrane potential loss at 2 to 20 uM by TMRM staining based flow cytometric analysis; assay type: functional, cell-based; conditions: dose 2-20 µM; in short: as §5
[24] = system: Platelet; assay: Antiplatelet activity in human Platelet assessed as inhibition of collagen-induced GP2a/3b activation at 2 to 20 uM by flow cytometric analysis; assay type: functional, cell-based; conditions: dose 2-20 µM

SMILES	IC50 [1] [µM]	IC50 [4] [µM]	Ratio IC50 [2]	Activity [3]	other results
CC1C=CC(COC(=O)C2CCCCC2)c2c(O)c3c(c(O)c21)C(C)(C)C=CC3=O (stereo not given)	> 100	> 100		Non-Toxic	
O=C1C=CC2(CCCC2)c2c(O)c3c(c(O)c21)CC=CC3	25.5	> 100	3.92	Non-Toxic	
CC1C=CC(CO)c2c(O)c3c(c(O)c21)C(C)(C)C=CC3=O (stereo not given)	11.5	15.8	1.37	Non-Toxic	
CCCCCCCC1=CC(C)(C)c2c(O)ccc(O)c2C1=O				Toxic	
CCCSc1nc(N[C@@H]2C[C@H]2c2ccc(F)c(F)c2)c2nnn([C@@H]3C[C@H](OCCO)[C@@H](O)[C@H]3O)c2n1 [TICAGRELOR]	2	4	2		
CC1C=CC(COC(=O)C2CCCCC2)c2c(O)c3c(c(O)c21)C(=O)C=CC3(C)C (stereo not given)	> 100	> 100		Non-Toxic	
CC1C=CC(CO)c2c(O)c3c(c(O)c21)C(=O)C=CC3(C)C (stereo not given)	4.38	> 100	22.83	Non-Toxic	
CCCCCC1=CC(C)(C)c2c(O)ccc(O)c2C1=O				Toxic	
CCCCCCC1=CC(C)(C)c2c(O)ccc(O)c2C1=O				Toxic	

The next lines start with results.

IC50 [1] [µM]	IC50 [4] [µM]	SMILES	Ratio IC50 [2]	Activity [3]	other results
20.6	> 100	CC1(C)C=CC(=O)c2c(O)c3c(c(O)c21)CC=CC3	4.86	Non-Toxic	
35.3	31.9	CCC1(CC)C=CC(=O)c2c(O)ccc(O)c21	0.9	Non-Toxic	
12	> 100	Cc1c(C)c(O)c2c(c1O)C(=O)C=CC2(C)C	8.35	Non-Toxic	
17.1	11.9	CCC1(CC)C=CC(=O)c2c(O)c3c(c(O)c21)CC=CC3	0.69	Non-Toxic	inhibition (INH) [5]: 100%; inhibition [6]: Dose-dependent effect; Activity [7]: inactive; inhibition [8]: Active; inhibition [9]: Active; inhibition [10]: Active; Activity [11]: inactive; Activity [12]: Active; Activity [13]: Active; inhibition [14]: Active; Activity [15]: Active; inhibition (INH) [16]: 100%; inhibition [17]: Dose-dependent effect; Activity [18]: inactive
14.3	> 100	CC1(C)C=CC(=O)c2c(O)ccc(O)c21	7	Non-Toxic	
1.77	> 100	O=C1C=CC2(CCCC2)c2c(O)ccc(O)c21	56.5	Non-Toxic	inhibition (INH) [5]: 100%; inhibition [6]: Dose-dependent effect; Activity [7]: inactive; Activity [19]: inactive; inhibition [20]: Active; Activity [11]: inactive; Activity [21]: inactive; inhibition [22]: Active; Activity [23]: inactive; inhibition (INH) [16]: 100%; inhibition [17]: Dose-dependent effect; inhibition [24]: Active; Activity [18]: inactive
